Laboratory results as given in ChEMBL document CHEMBL2331171, “Anti-malarial activity of new N-acetyl-L-leucyl-L-leucyl-L-norleucinal (ALLN) derivatives against Plasmodium falciparum” (Bioorg Med Chem Lett, 2013).
Where a SMILES comes first, the peptide text is derived from it. [ ]: non-standard residue; d: D form. Nle = CCCC[C@H](N)C(=O)O

How the values were obtained:
[1] = Therapeutic index, ratio of CC50 for human HeLa cells to IC50 for Plasmodium falciparum FCR-3; format: cell-based; conditions: HeLa cells versus Plasmodium falciparum FCR-3, read-out: Ratio CC50/IC50
[2] = Cytotoxicity against human HeLa cells assessed as growth inhibition after 48 hrs by MTS assay; format: cell-based
[3] = tested on: Plasmodium falciparum; test: Antimalarial activity against Plasmodium falciparum FCR-3 infected in erythrocytes assessed as reduction in parasitemia after 72 hrs by light microscopic analysis; format: functional, cell-based; conditions: FCR-3/Gambia
Summary of the method: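 P. falciparum FCR3 in erythrocytes exposed to compounds; parasitemia (parasite content of erythrocytes) counted microscopically; concentration giving 50% growth inhibition derived. Mean SD of three independent experiments, each in triplicate.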

| SMILES | IC50 [3] | selectivity ratio [1] | CC50 at 48 h [2] |
| --- | --- | --- | --- |
| CNC(=O)/C=C/[C@H](Cc1ccccc1)NC(=O)[C@@H](CCCNC(=O)OCc1ccccc1)NCc1cc(OC)cc(OC)c1 | 16.4 µM | 15.8 | 259 µM |
| CNC(=O)/C=C/C=C/[C@H](Cc1ccccc1)NC(=O)[C@@H](CCCNC(=O)OCc1ccccc1)NC(=O)OC(C)(C)C | 23.6 µM | 11.9 | 281 µM |
| CC(C)(C)OC(=O)N[C@H](CCCNC(=O)OCc1ccccc1)C(=O)N[C@H](/C=C/C(=O)N1CCCC1)Cc1ccccc1 | 11.4 µM | 13.4 | 153 µM |
| CC(C)(C)OC(=O)N[C@H](CCCNC(=O)OCc1ccccc1)C(=O)N[C@H](/C=C/C=C/C(=O)N1CCCCC1)Cc1ccccc1 | 15.7 µM | 11.2 | 175 µM |
| CNC(=O)/C=C/[C@H](Cc1ccccc1)NC(=O)[C@@H](CCCNC(=O)OCc1ccccc1)NCc1ccc(OC)cc1 | 16.7 µM | 27.6 | 461 µM |
| CNC(=O)/C=C/[C@H](Cc1ccccc1)NC(=O)[C@@H](CCCNC(=O)OCc1ccccc1)NCc1cccc(C)c1 | 5 µM | 48.3 | 242 µM |
| CNC(=O)/C=C/[C@H](Cc1ccccc1)NC(=O)[C@@H](CCCNC(=O)OCc1ccccc1)NCc1ccccc1 | 15.3 µM | 16.5 | 253 µM |
| CN(C)C(=O)/C=C/C=C/[C@H](Cc1ccccc1)NC(=O)[C@@H](CCCNC(=O)OCc1ccccc1)NC(=O)OC(C)(C)C | > 100 µM |  | 117 µM |
| CC(C)(C)OC(=O)N[C@H](CCCNC(=O)OCc1ccccc1)C(=O)N[C@H](/C=C/C=C/C(=O)N1CCCC1)Cc1ccccc1 | > 100 µM |  | 53.1 µM |

The next lines start with results.

| IC50 [3] | SMILES | selectivity ratio [1] | CC50 at 48 h [2] |
| --- | --- | --- | --- |
| 0.64 µM | CCCC[C@@H](C=O)NC(=O)[C@H](CC(C)C)NC(=O)[C@H](CC(C)C)NC(C)=O (Ac-Leu-Leu-[Nle]-aldehyde) | 39.2 | 25.1 µM |
| > 100 µM | CCNC(=O)/C=C/[C@H](Cc1ccccc1)NC(=O)[C@@H](CCCNC(=O)OCc1ccccc1)NC(=O)OC(C)(C)C |  | 2000 µM |
| 56.3 µM | CNC(=O)/C=C/[C@H](Cc1ccccc1)NC(=O)[C@@H](CCCNC(=O)OCc1ccccc1)NC(C)C | 10.8 | 611 µM |
| 5 µM | CNC(=O)/C=C/[C@H](Cc1ccccc1)NC(=O)[C@@H](CCCNC(=O)OCc1ccccc1)NC(=O)OC(C)(C)C | 157 | 1060 µM |
| 9.29 µM | CC(C)NC(=O)/C=C/[C@H](Cc1ccccc1)NC(=O)[C@@H](CCCNC(=O)OCc1ccccc1)NC(=O)OC(C)(C)C | 33.8 | 314 µM |
